Measurements gathered from unrelated publications.
Lines come from different studies, so protocols differ.
Target: Phosphatidylinositol 4-phosphate 5-kinase type-1 alpha (PIP5K1A, Homo sapiens, UniProt Q99755)

Structure (SMILES)	observed	method	concentration	remaining binding
O=C(Nc1ccc(Oc2ccc(F)cc2)cc1)N1CCc2ncccc2[C@H]1c1ccc(F)cc1	cell-free assay	competition with immobilised ligand	1 µM	95%
CC1CCCN1c1nccc(-c2cnn3ncccc23)n1 (centres unmarked)	binding		1 µM	100%
CCCOc1ccc([C@@H]2[C@@H](C(=O)O)[C@H](c3ccc4c(c3)OCO4)CN2CC(=O)Nc2c(CC)cccc2CC)cc1	cell-free assay	competition with immobilised ligand	1 µM	90%
COc1cnc(Nc2cccc(S(N)(=O)=O)c2)nc1N1CCN(c2ccccc2)C(=O)C1	binding	competition with immobilised ligand	1 µM	89%
O=C(c1ccc(Nc2ncc(Cl)c(-c3ccc(Cl)s3)n2)cc1)N1CCC(N2CCCC2)CC1	binding	competition with immobilised ligand	1 µM	3%
CCN1CCN(Cc2ccc(C(=O)Nc3ccc(C)c(Oc4ccc5c(c4)CC(=O)N5)c3)cc2C(F)(F)F)CC1	binding	competition with immobilised ligand	1 µM	100%
O=C(NCCCN1CCOCC1)c1ccc(Nc2nccc(-c3cc4ccccc4s3)n2)cc1	binding	competition with immobilised ligand	1 µM	4.2%
N[C@@H]1CCN(c2nccc(-c3cnn4ncccc34)n2)C1	binding		1 µM	100%
c1cncc(-c2cccc(Nc3nccc(NC4CCCCC4)n3)c2)c1	binding	competition with immobilised ligand	10 µM	71%
FC(F)(F)Oc1cccc(-c2cnc3ccc(-c4ccncc4)nn23)c1	cell-free assay	competition with immobilised ligand	5 µM	20%
CN(C)c1nccc(-c2cnc3ncccn23)n1	binding		1 µM	72%
Cc1cc(C)c(-n2ccn3nc(-c4cccnc4)cc23)cc1NC(=O)c1cc(C#N)cc(S(F)(F)(F)(F)F)c1	cell-free assay	competition with immobilised ligand	0.1 µM	95%
C=CC(=O)N1CCC(C(=O)NCC(=O)N2CCN(c3nc(-c4cnc(N)nc4C(F)F)nc(N4CCOCC4)n3)CC2)CC1	binding	competition with immobilised ligand	1 µM	100%
C[C@H](c1cccc(C#N)c1)n1cc(Cl)cc(C(N)=O)c1=N	cell-free assay	competition with immobilised ligand	1 µM	100%
O=C(Nc1c[nH]nc1C(=O)NC1CCNCC1)c1cc(F)cc(F)c1	binding	competition with immobilised ligand	1 µM	100%
COc1cnc(Nc2cccc(S(N)(=O)=O)c2)nc1N1CCN(c2ccccc2)CC1	binding	competition with immobilised ligand	1 µM	93%
c1cnn2ncc(-c3ccnc(N4CCC45COC5)n3)c2c1	binding		1 µM	100%
O=C(NCCCN1CCOCC1)c1ccc(Nc2ncc(Cl)c(-c3ccc(Cl)s3)n2)cc1	binding	competition with immobilised ligand	1 µM	8.3%
CN(c1ccnc(CNc2nc(Nc3ccc4c(c3)CC(=O)N4)ncc2C(F)(F)F)n1)S(C)(=O)=O	cell-free assay	competition with immobilised ligand	1 µM	12%
CN(c1nccc(-c2cnn3ncccc23)n1)C1CC1	binding		1 µM	100%
COc1ccc2cc(OCC3(C(=O)O)CN(C(=O)c4ccc(F)cc4)C3)ccc2c1	cell-free assay	competition with immobilised ligand	1 µM	100%
C[C@@H]1CCN(c2nccc(-c3cnn4ncccc34)n2)C1	binding		1 µM	52%
COc1ncc2cc3ccccc3nc2c1C#N	cell-free assay	competition with immobilised ligand	5 µM	100%
